Reference: ChEMBL document CHEMBL1153726, “Synthesis and anticancer activity of sclerophytin-inspired hydroisobenzofurans” (Bioorg Med Chem Lett, 2009)

Assay: Antitumor activity against human KB3 cells after 96 hrs by MTT assay
Assay type: functional, cell-based
Conditions: KB3, 96 h
Outline: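 Human KB-3 carcinoma cells exposed to increasing compound concentrations; viability read by MTT colorimetric assay after 96 h. Values are means of triplicate assays, expressed relative to untreated controls.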

Row | SMILES | IC50 [µM]
1 | C=C(C)[C@H]1CC=C(C)[C@@]2(O)[C@@H]1[C@H](c1ccccn1)O[C@@H]2C(=O)OC | 100
2 | C=C(C)[C@H]1CC=C(C)[C@@]2(O)[C@@H]1[C@H](c1cccc(Cl)c1Cl)O[C@@H]2C(=O)OCC | 5
3 | C=C(C)[C@H]1CC=C(C)C2=CO[C@@H](c3ccccc3Br)[C@@H]21 | 4
4 | C=C(C)[C@H]1CC=C(C)C2=CO[C@@H](c3ccco3)[C@@H]21 | 2
